In ChEMBL document CHEMBL1146746, “Propargylic sulfones possessing a 2-nitroimidazole function: novel hypoxic-cell radiosensitizers with intracellular non-protein thiol depletion ability” (Bioorg Med Chem Lett, 2004) one finds Po/w and k2 data, which are given here for four compounds.

Data set [1] in a line: Partition coefficient in octanol to water system. The format is physicochemical.
Data set [2] can be described thus: Second order rate constant was determined for the reaction of compound with GSH in phosphate buffer at a pH of 8.5. The method, boiled down: (§1)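 Test compound and GSH reacted in phosphate buffer at 37 °C, pH 7.5 for lines 2 and 3 and pH 8.5 for line 4. Aliquots were taken at set times and quenched into phosphate buffer containing 0.2 mM Ellman's reagent (DTNB). Unreacted GSH was measured by UV absorbance at 412 nm. Second-order rate constant k₂ for nucleophilic GSH addition is given in mM⁻¹ h⁻¹.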

The nature of data set [3]: Second order rate constant determined for the reaction of compound with GSH in phosphate buffer at a pH of 7.5. The method, boiled down: as §1
Data set [4] can be described thus: Second order rate constant was determined for the reaction of compound with GSH in phosphate buffer at a pH of 7.5. In a few lines:
as §1

`CC(=O)OC(CC#CCS(=O)(=O)c1ccc([N+](=O)[O-])cc1)Cn1ccnc1[N+](=O)[O-]` (stereo not given): the Po/w in data set [1] is 15. In addition, the k2 was 17 m M-1 hr-1 in data set [2] and 3 m M-1 hr-1 in data set [3].
Take `CC(=O)OC(CC#CCSc1ccc([N+](=O)[O-])cc1)Cn1ccnc1[N+](=O)[O-]` (stereo not given): the k2 in data set [2] is 0.8 m M-1 hr-1.
The compound `O=C(O)CCC(=O)OC(CC#CCS(=O)(=O)c1ccc([N+](=O)[O-])cc1)Cn1ccnc1[N+](=O)[O-]` (stereo not given) gave a Po/w in data set [1] of 2.2. In addition, the figures for the k2 in data set [4] and in data set [2] were 1.1 m M-1 hr-1 and 8.6 m M-1 hr-1, respectively.
The like results for `CC(=O)OC(CC#CCS(=O)(=O)c1ccccc1)Cn1ccnc1[N+](=O)[O-]` (stereo not given) were, in that order, 22.2, 0.2 m M-1 hr-1 and 0.7 m M-1 hr-1.
